Series [1] deals with MS2 coat protein. The series can be described thus: apparent Kd, MS2 coat protein; higher = weaker binding; RNA-MaP array; theophylline 2 mM where present. An outline of the steps:
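Stalled E. coli RNA polymerase transcribed each design on Illumina sequencing-chip clusters. The clusters were titrated with SNAP-549-labelled MS2 coat protein, starting at 0.7 or 1.5 nM and doubling up to 3 µM, first without ligand and then with constant ligand, in 100 mM Tris-HCl pH 7.5, 80 mM KCl, 4 mM MgCl2, BSA, DTT, yeast tRNA and Tween-20. Green signal was normalised to red-channel RNA signal and to the control-cluster median Fmax. The apparent Kd is the median of filtered binding-curve fits made for each cluster.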

Series [2] concerns MS2 coat protein. The series can be described thus: apparent Kd, MS2 coat protein; higher = weaker binding; RNA-MaP array. An outline of the steps: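 Designed RNAs were transcribed on an Illumina sequencing chip from sequenced DNA templates. They were incubated at room temperature with fluorescently labeled MS2 coat protein at 1.5 nM to 3 μM, for 0.8–1.5 h at the lowest to 10–20 min at the highest concentrations, in Tris-HCl pH 7.5 buffer with KCl, MgCl2, BSA, DTT, tRNA and Tween20, with or without input ligand. Apparent Kd is the median of per-cluster binding-curve fits. Designs measured on fewer than 10 clusters were excluded.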

The mark [3] stands for this setting: designed as: ON switch for theophylline, no ligand.
Where [4] appears, read: ligand present: theophylline, designed as: ON switch for theophylline.
The mark [5] stands for this setting: designed as: OFF switch for flavin mononucleotide, no ligand.
[6] abbreviates: ligand present: flavin mononucleotide, designed as: OFF switch for flavin mononucleotide.
The mark [7] stands for this setting: designed as: ON switch for flavin mononucleotide, no ligand.
[8] abbreviates: ligand present: flavin mononucleotide, designed as: ON switch for flavin mononucleotide.

As to “AUCGUACCUGAGGAUACCAGCAUGUGAUCAUAACAUGAGGAUCACCCAUGUAAUCAGUGAUGCCCUUGGCAGCUUGGUCGGUACA”, the “apparent Kd” value with MS2 coat protein [1] (setting [3]) stood at 0.0516 µM; with MS2 coat protein [1] (setting [4]), 0.0264 µM.
Regarding “AUCAUGUAAUCAGAUACCAGACAUCUUUUAAUACAUAUUACAUGAGGAUCACCCAUGUUGGUCCCUUGGCAGCUGAAAUAUUUUU”, the “apparent Kd” value came out at 0.197 µM in the series on MS2 coat protein [1] (setting [3]) and 0.0868 µM in the series on MS2 coat protein [1] (setting [4]).
In the case of “GGUCUGAAAACCGAUCAAAGAUCGGAAGAUACCAGAGGGUGAUCCCUCCCUUGGCAGCUUCACAUGAGGAUCACCCAUGUAGACC”, the “apparent Kd” value with MS2 coat protein [1] (setting [3]) is 0.192 µM; in the series with MS2 coat protein [1] (setting [4]), 0.151 µM.
For “UGGUACAUGAGGAUCACCCAUGUUCCAGAUACCAGUGUCCCGCUGCACCCUUGGCAGCUGGUGGCACAUGAGGAUCACCCAUGUG”, the “apparent Kd” value came to 0.015 µM with MS2 coat protein [1] (designed as: OFF switch for theophylline, no ligand) and 0.0171 µM in the series on MS2 coat protein [1] (ligand present: theophylline, designed as: OFF switch for theophylline).
“UGAGUCUAAGGAUAUGCUGCCGACAACAUGAGGAUCACCCAUGUCUUUCGUUGUUCGCCGGCAGAAGGUAGCAAUU”: the entries for the “apparent Kd” value in the series on MS2 coat protein [2] (setting [5]) and with MS2 coat protein [2] (setting [6]) were 0.561 µM and 0.262 µM, respectively.
With “AGCGACAUGAGGAUCACCCAUGUACAUUCCCGAGGACCGGUACGGCCGCCACUCGAUGGAAGUGGUAGCAGCUUGGAUGGGCCUA”, the “apparent Kd” value worked out at 0.0157 µM in the series with MS2 coat protein [2] (designed as: ON switch for tryptophan, no ligand) and 0.0267 µM with MS2 coat protein [2] (ligand present: tryptophan, designed as: ON switch for tryptophan).
On to “UUGUGACAUGAGGAUCACCCAUGUGAGGAUAUUCUGCUUGUGGAUAGUACGACUUGAUGAAGAAGGCACGUUAU”, for which the “apparent Kd” value with MS2 coat protein [2] (setting [5]) was 0.0347 µM; with MS2 coat protein [2] (setting [6]) it was 0.0333 µM.
Taken in the same sequence, the figures for “CGAUCCUUGCAGAAGGACUAAAACCAAAUACCAGUAGGAUAUGCAACAUGAGGAUCACCCAUGUGACGAAGGAUGCGGGAAAUA” were 0.00882 µM and 0.00869 µM.
For the sequence “UCGGCUUCCCAAGGAUAUGAGGUGCUUAUCGACAUGAGGAUCACCCAUGUAAAACUAGCUGCCAUUCAGAAGGUGGACACGCGC”, the “apparent Kd” value was determined as 0.017 µM with MS2 coat protein [2] (setting [7]) and 0.00778 µM with MS2 coat protein [2] (setting [8]).
“AGGUGUCCAGGAGGAUAUGAUUGCAACACGCCCUCAGAAGGCCUUAUAUACAAAGCAUACAUGAGGAUCACCCAUGUAAUUGGA”: the “apparent Kd” value came to 0.00874 µM in the series with MS2 coat protein [2] (setting [7]) and 0.00911 µM in the series on MS2 coat protein [2] (setting [8]).
Take “AUCAAUAAUGUUAGGAUAUCUAGCUAUUUUAUGGUAGAGAAGGAACAUGAGGAUCACCCAUGUUGAGCUAUAUU”: the figures for the “apparent Kd” value with MS2 coat protein [2] (setting [5]) and in the series with MS2 coat protein [2] (setting [6]) were 0.00845 µM and 0.00882 µM, respectively.
In the case of “AUAACGACUUCAGGAUAUCUAAUAUGGCCUAUAUGCUGAAAACAUGAGGAUCACCCAUGUCAAGGAGAGAAGGGAAGACAAACA”, the “apparent Kd” value in the series with MS2 coat protein [2] (setting [5]) was 0.0133 µM; with MS2 coat protein [2] (setting [6]), 0.0102 µM.
Taken in the same sequence, the figures for “AUUAGGCGGCAGAAGGCCCAUACCCGGACAUGAGGAUCACCCAUGUACUCGUUUCGCCAUAUCAGGGAGGAUAUGCCAACAACU” were 0.0175 µM and 0.0158 µM.
Take “AUAUUCGUUCAGGAUAUGUUAAGCUCACGCCUAACAGAAGGGAAUACAUGAGGAUCACCCAUGUGGUGAUGGGA”: the “apparent Kd” value was found to be 0.498 µM in the series on MS2 coat protein [2] (setting [5]) and 0.426 µM in the series on MS2 coat protein [2] (setting [6]).
In the case of “AAGCUUCAACUUCAUUCACAUGAGGAUCACCCAUGUGAUCCGAGAAGGUUUCACUAGAAUUCUGAAAAGGAUAUCGAUCACAAU”, the “apparent Kd” value with MS2 coat protein [2] (setting [5]) is 0.0162 µM; in the series on MS2 coat protein [2] (setting [6]) it was 0.0197 µM.
With “CUAGGCGUGCAGAAGGCGGAAAUAUUUCGUGGCCGAGGAUAUGCUGAUAUAUCGCAAGUGACAUGAGGAUCACCCAUGUGUCUA”, the figures for the “apparent Kd” value with MS2 coat protein [2] (setting [7]) and with MS2 coat protein [2] (setting [8]) were 0.0166 µM and 0.0142 µM, respectively.
For “CAUUUACAUGAGGAUCACCCAUGUUAGUAAUGCUGAGGAUAUGGUCCACGCUCCUAUUUACCAGAAGGCAGUCUUG”, the “apparent Kd” value was 0.0192 µM with MS2 coat protein [2] (setting [7]) and 0.0138 µM with MS2 coat protein [2] (setting [8]).
Taken in the same sequence, the figures for “ACCCAACAUGAGGAUCACCCAUGUGCAUGCCUCGGAGGAUAUGACCUCAUUCAUCUUUGAUCAGAAGGCCGAUCGC” were 0.113 µM and 0.026 µM.
With “GAUAAAGUAGGAUAUACAUGAGGAUCACCCAUGUAGAGAGGAGAGCGUGCGAGAACCAGUAGAAGGACUAAACA”, the “apparent Kd” value was 0.0139 µM in the series with MS2 coat protein [2] (setting [5]) and 0.0124 µM with MS2 coat protein [2] (setting [6]).
Take “CAUGGAUAAGGAUAUACAUGAGGAUCACCCAUGUAUAGAAGGAUACAAAGAUAAGAAUGUAGAAGGUAUUGGUU”: the “apparent Kd” value worked out at 0.00975 µM in the series with MS2 coat protein [2] (setting [5]) and 0.00844 µM with MS2 coat protein [2] (setting [6]).

The values are drawn from the EternaBench riboswitch data.
